Source: PubChem BioAssay
Most compounds without a hit are left out; they make up all but 5.1% or so of the library.
STAT3 act = IL-6 driven STAT3 reporter potentiators, primary screen, U3A cells, luciferase, luminescence, MLSCN library | IL-6 STAT3-luciferase reporter; 100% = signal with IL-6 EC80 alone | activation (% of control), % at 5.6 µM | 0.91% of 190,000 active;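 active means activation above the screen-wide mean of compound activation plus 3 SD, cut at about 130% in these data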;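 further: 0% = background luminescence of wells with medium and substrate only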
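Test system: STAT3-luciferase reporter U3A cells; Detection: reporter luminescence signal; Times: 1 h compound pre-exposure, 6 h IL-6 stimulation, 37 °C; Benchmarks: IL-6-only high control; Also added: IL-6 stimulus at 33 ng/mL final.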
STAT1 act = STAT1 signaling activators, primary screen, cell-based, HTS, luciferase reporter; 2.6% of 200,000 active; activation (% of control), % at 5.5 µM; NIH 3T3 STAT1-luciferase reporter, IFN-gamma, luminescence; 100% = IFN-gamma alone, no compound; AID 932, 2007;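 active means activation above the screen-wide mean activation plus 3 SD, cut at about 130% in these data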;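 further: raw ratio to IFN-gamma control signal so 100% means no change and 0% no light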
NF-kB neuron act = activators of NF-kB expression in neurons, primary screen, cell-based, HTS; fold change at 12.5 µM; human neuronal cells, NF-kB reporter expression; hits give high values; 1.6% of 190,000 active; in the data active means fold change above about 3.3
STAT3 inh = IL-6 driven STAT3 reporter inhibitors, primary screen, U3A cells, luciferase, luminescence, MLSCN library | AID 862, 2007 | inhibition, % at 5.5 µM | 0.89% of 190,000 active | IL-6 STAT3-luciferase reporter; host cell line lacks STAT1;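 active means inhibition above the mean inhibition across all screened compounds plus 3 SD, cut at about 44% in these data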;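 further: 0% = DMSO only wells and 100% = 100 µM nifuroxazide control wells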
APP 5'UTR act = activators of APP 5'UTR luciferase reporter, primary screen, SH-SY5Y cells | SH-SY5Y APP 5'UTR luciferase reporter, luminescence; zero percent = DMSO vehicle wells | 1% of 190,000 active | activation, % at 2 µM;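 active means activation above a set limit, based on mean plus 3 SD of controls, cut at about 140% in these data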
STAT1 inh = STAT1 signaling inhibitors, primary screen, cell-based, HTS, luciferase reporter. NIH 3T3 STAT1-luciferase reporter, IFN-gamma, luminescence. inhibition, % at 5.5 µM. 0.35% of 200,000 active;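 active means inhibition above a set limit, the mean inhibition across all tested compounds plus 3 SD, cut at about 34% in these data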;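 further: 0% = IFN-gamma with DMSO and 100% = IFN-gamma with 300 µM nifuroxazide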
* = called active by the depositor; . = no result given.

SMILES | STAT3 act | STAT1 act | NF-kB neuron act | STAT3 inh | APP 5'UTR act | STAT1 inh
O=C(Nc1cccnc1)c1sc2cccc(F)c2c1Cl | 112.9 | 132.6* | 0.85 | -10.5 | 82.8 | -39.8
NC(=O)c1sc2nc(-c3ccco3)ccc2c1N | 80.5 | 130.7* | 1.56 | 25.8 | 44.6 | -33.3
CN(C)S(=O)(=O)c1cc(NC(=O)Cn2ccsc2=N)ccc1Cl | 103.7 | 103.2 | 1.08 | 3.7 | 3.7 | -4.9
COc1ccccc1NC(=O)CSc1nnc(-c2ccc(C)cc2)o1 | 111.3 | 110.4 | . | -5.5 | 180.7* | -11.4
O=C(Nc1sc2c(c1C(=O)O)CCCC2)c1cccs1 | 107.3 | 121.5 | 2.01 | -5.3 | 67.6 | -23.5
O=C(O)CNS(=O)(=O)c1ccc(C2CCCCC2)cc1 | 97.9 | 106.3 | 1.02 | 12.5 | 10.2 | -8.7
CCCc1cc(=O)n2[nH]c(C(F)(F)F)nc2n1 | 107.5 | 101.6 | 1.08 | -2.5 | -4.5 | -1.8
CCOC(=O)c1cnn(-c2nc3c(C)cccc3s2)c1C(F)(F)F | 102.3 | 102.2 | 1.14 | -2.4 | 7.6 | -2.4
COc1ccccc1NC(=O)C12CCC(C)(C(=O)C1)C2(C)C (configuration not stated) | 107.4 | 99.7 | 1.04 | -4.0 | 6.3 | -3.0
O=C(/C=C/c1ccccc1Cl)Nc1cccc(S(=O)(=O)NC2=NCCCCC2)c1 | 99.5 | 107.5 | 0.91 | 5.2 | 44.2 | -8.5
CSc1nc(N(C)C)nc(N2CC(=O)N(CCNS(=O)(=O)c3ccc(C)cc3)C2=N)n1 | 102.4 | 104.3 | 0.86 | -2.5 | . | -4.8
Cc1cccc(NC(=O)CSC2=NN3CCCC(=O)N=C3S2)c1C | . | 97.7 | 2.9 | . | -6.8 | 1.2
COc1ccc(-c2csc(NC(=O)COC(=O)C3=COCCO3)n2)cc1 | 98.5 | 129.6* | 1.17 | 2.4 | 44.8 | -30.8
COc1c(OC(C)=O)ccc(/C=C/c2ccc3ccccc3n2)c1[N+](=O)[O-] | 105.1 | 99.0 | 1.06 | -0.4 | 136.4* | 1.1
CN(C)S(=O)(=O)c1cccc(C(=O)OCC(=O)Nc2sccc2C#N)c1 | 133.8* | 113.4 | 1.72 | -40.3 | -0.9 | -14.5
Cn1nc(C(=O)NNc2c(F)c(F)cc(F)c2F)c2ccccc2c1=O | 86.7 | 93.5 | 1.33 | 22.4 | -7.4 | 6.6
c1csc(CNc2ncnc3sccc23)c1 | 49.3 | 77.2 | . | 66.1* | -3.0 | 25.1
CCOc1ccccc1C(=O)Nc1ccc(-n2nncc2C(C)(C)C)cc1 | 87.9 | 102.1 | 0.99 | 21.6 | -9.2 | -2.0
CS(=O)c1ccccc1-c1nc(-c2ccc(Cl)cc2)no1 (configuration not stated) | 92.3 | 138.3* | 2.14 | 11.4 | 33.9 | -41.8
C=CCOc1c(CNc2cccc(C(=O)O)c2)cccc1OC | 119.2 | 145.0* | 1.94 | -13.8 | 55.6 | -48.9
COc1cc(/C=C/C(=O)Oc2coc(CSc3ncccn3)cc2=O)cc(OC)c1OC | 100.6 | 101.9 | 1.06 | 4.1 | 2.7 | -2.2
Cc1cccc(Nc2nn3c(=O)c4ccccc4nc3s2)c1 | 102.2 | 131.7* | 1.89 | 0.1 | 69.1 | -34.6
Cc1ccc(SCC(=O)Nc2ccc(-c3nc4ccccc4[nH]3)cc2)cc1 | 101.0 | 132.2* | 1.43 | -0.8 | 7.5 | -36.2
CCOCCCNC(=O)c1c[nH]c2c(CC)cccc2c1=O | 97.4 | 102.4 | 0.98 | 6.4 | -3.9 | -4.8
COC(=O)c1[nH]c(=O)c2ccccc2c1OCc1ccccc1 | 98.9 | 98.5 | 3.75* | 6.1 | 0.1 | 1.6
SMILES | STAT3 act | STAT1 act | NF-kB neuron act | STAT3 inh | APP 5'UTR act | STAT1 inh
CCN1C=CC(=C2C(=O)c3ccccc3C2=O)C=C1 | 12.0 | 19.8 | 0.24 | 108.7* | -69.8 | 88.0*
Oc1ccc(/C=N/Nc2nccnc2Cl)c(O)c1 | 90.4 | 93.8 | 1.19 | 10.2 | . | 6.8
CCOC(=O)c1ccc(NC(=O)/C=C/c2cccs2)cc1 | 95.3 | 143.1* | 2.28 | 10.4 | 64.2 | -50.8
O=C1CCOc2cc(OCc3ccccc3)ccc21 | 84.5 | 133.9* | 6.3* | 20.5 | 117.6 | -21.4
O=c1[nH]c2ccccc2nc1C(F)(F)C(F)F | 98.0 | 137.5* | 0.97 | 6.5 | 20.4 | -41.3
Cc1ccc(C(O)(COC(=O)C(C)C)COC(=O)C(C)C)c(O)c1 | . | 97.3 | 1.2 | . | -11.8 | 1.8
COCn1ccnc1C(O)(c1ccc(OC)cc1)c1ccc(OC)cc1 | 95.0 | 113.2 | 1.12 | 8.6 | -14.1 | -15.1
O=C(NCCSc1ccccc1)c1ccccc1Cl | 113.4 | 140.8* | 4.71* | -11.7 | 99.5 | -45.2
O=C(NCc1cccnc1)c1cccc2c1C(=O)N(Cc1cccnc1)C2 | 98.9 | 104.4 | 1.01 | 8.1 | . | -4.8
CCCCSc1ccc2nc(-c3ccc(C#N)cc3)cn2c1 | 93.7 | 130.9* | 2.25 | 12.7 | 37.0 | -34.6
CSc1nc2ccc(NC(=O)c3nn(C(C)C)c(=O)c4ccccc34)cc2s1 | 84.4 | 99.5 | 0.76 | 17.1 | 4.4 | 0.6
COc1cccc(OC)c1Nc1nc(C)nc2c1nnn2Cc1ccccc1Cl | 99.8 | 92.0 | 0.97 | 4.8 | 5.5 | 7.1
COc1ccccc1Nc1ccc(C(=O)NCc2cccs2)cn1 | 86.4 | 112.7 | 2.24 | 18.2 | -1.6 | -15.5
Cn1c2c(c(=O)n(C)c1=O)C(C(F)(F)F)(C(F)(F)F)N=C(c1ccc(Cl)cc1)N2 | 30.8 | 36.5 | 0.57 | 89.4* | -51.4 | 70.6*
CCC(C)/C(C)=N/NC(=O)c1ccc(COc2ccc(Cl)c(C)c2)cc1 (configuration not stated) | 114.3 | 129.9* | 1.54 | -14.0 | 7.2 | -34.0
CCCCS/C(N)=N/N=C/c1ccccc1O | 111.9 | 108.8 | 2.78 | -14.1 | . | -13.3
CC(C)N=C1NN=C(c2ccc(F)cc2)CS1 | 81.9 | 102.1 | 3.46* | 27.6 | 136.0* | -4.4
O=[N+]([O-])c1ccc2nc(-c3ccccc3)n(OCc3ccc(Cl)cc3)c2c1 | 97.0 | 120.5 | 5.11* | 4.1 | 39.7 | -22.4
COC(=O)c1sc2nc(-c3ccco3)ccc2c1N | 80.2 | 141.4* | 1.48 | 26.3 | 161.7* | -44.7
Cc1cc(NC(=O)CSc2nc3ccccc3c(=O)n2C(C)c2ccccc2)no1 (configuration not stated) | 134.5* | 89.1 | 3.63* | -33.3 | 22.2 | 11.9
COC(=O)CSc1nc2cc(C)cc(C)c2cc1C#N | 88.4 | 100.1 | 2.39 | 17.1 | 8.9 | -0.1
CN(C)CCNc1ncnc2c1cnn2-c1ccc(Cl)cc1 | 104.9 | 117.5 | 2.29 | 3.2 | 92.3 | -19.4
CCCC(NC(=S)NCC1CCCO1)C12CC3CC(CC(C3)C1)C2 (configuration not stated) | 100.5 | 97.5 | 0.84 | 0.7 | -3.7 | 1.7
